# Assays:
# Type in all cases: functional
# SNB-19 = assay: Growth inhibition of human SNB19 cells after 48 hrs by sulforhodamine B assay; conditions: SNB-19, 48 h; for CC50: read-out: LC50 (the source's name)
# How it was run: (§1)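 NCI 60-cell screen, five-dose mode. Cells grown in RPMI 1640 with 5% FBS and 2 mM L-glutamine and plated at 5000-40,000 cells/well according to doubling time. After 24 h preincubation, a Tz plate was TCA-fixed. Five concentrations (10-fold or 1/2 log dilutions) were applied for 48 h at 37 °C. SRB staining read at 515 nm. IC50 taken from [(Ti-Tz)/(C-Tz)]×100 = 50.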
# 786-0 = assay: Growth inhibition of human 786-0 cells after 48 hrs by sulforhodamine B assay; conditions: 786-0, 48 h; for CC50: read-out: LC50 (the source's name)
# How it was run: (§2)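 NCI five-dose SRB assay in RPMI 1640 with 5% FBS and 2 mM L-glutamine. Cells were preincubated 24 h, then exposed 48 h at 37 °C to five concentrations (10-fold or half-log serial dilutions from DMSO stocks). TCA fixation, SRB staining, and absorbance at 515 nm followed. IC50 was taken where [(Ti−Tz)/(C−Tz)]×100 = 50, with Tz as time-zero cell density.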
# OVCAR-8 = assay: Cytotoxicity against human OVCAR8 cells assessed as cell growth at 10 uM; conditions: read-out: Activity
# How it was run: (§3)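 NCI-60 screen: cells grown in RPMI 1640 with 5% FBS and 2 mM L-glutamine, plated at 5000–40,000 cells/well according to doubling time, and preincubated 24 h at 37 °C, 5% CO2. The single 10 µM dose (DMSO stock) was added, then incubated 48 h. Cells were TCA-fixed and stained with 0.4% SRB, read at 515 nm, and growth % calculated against time-zero and control plates.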
# HOP-62 = assay: Growth inhibition of human HOP62 cells after 48 hrs by sulforhodamine B assay; conditions: HOP-62, 48 h; how it was run: as §1
# M14 = assay: Cytotoxicity against human M14 cells assessed as cell growth at 0.001 uM after 48 hrs by sulforhodamine B assay; conditions: M14, 48 h, read-out: Activity
# MCF7 = assay: Growth inhibition of human MCF7 cells after 48 hrs by sulforhodamine B assay; conditions: MCF7, 48 h; how it was run: as §1
# SK-MEL-28 = assay: Cytotoxicity against human SK-MEL-28 cells assessed as cell growth at 1 uM after 48 hrs by sulforhodamine B assay; conditions: SK-MEL-28, 48 h, read-out: Activity
# HCT-15 = assay: Cytotoxicity against human HCT15 cells assessed as cell growth at 10 uM after 48 hrs by sulforhodamine B assay; conditions: HCT-15, 48 h, read-out: Activity
# MDA-MB-435 = assay: Cytotoxicity against human MDA-MB-435 cells assessed as cell growth at 10 uM after 48 hrs by sulforhodamine B assay; conditions: MDA-MB-435, 48 h, read-out: Activity
# [1] = Growth inhibition of human […] cells after 48 hrs by sulforhodamine B assay; conditions: for CC50: read-out: LC50 (the source's name); how it was run: as §1
# DU-145 [2] = assay: Cytotoxicity against human DU145 cells assessed as cell growth at 10 uM after 48 hrs by sulforhodamine B assay; conditions: DU-145, 48 h, read-out: Activity
# NCI-H23 [3] = assay: Cytotoxicity against human NCI-H23 cells assessed as cell growth at 0.001 uM after 48 hrs by sulforhodamine B assay; conditions: NCI-H23, 48 h, read-out: Activity
# K562 = assay: Growth inhibition of human K562 cells after 48 hrs by sulforhodamine B assay; conditions: K562, 48 h; how it was run: as §1
# UACC-257 = assay: Cytotoxicity against human UACC257 cells assessed as cell growth at 100 nM after 48 hrs by sulforhodamine B assay; conditions: UACC-257, 48 h, read-out: Activity
# SF-268 = assay: Cytotoxicity against human SF268 cells assessed as cell growth at 10 uM; conditions: read-out: Activity; how it was run: as §3
# RXF 393 = assay: Cytotoxicity against human RXF393 cells assessed as cell growth at 100 nM after 48 hrs by sulforhodamine B assay; conditions: RXF 393, 48 h, read-out: Activity
# HL-60(TB) = assay: Cytotoxicity against human HL-60(TB) cells assessed as cell growth at 10 uM; conditions: read-out: Activity
# How it was run: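 NCI 60-cell panel screen at a single concentration of 10 µM. Cells are grown in RPMI 1640 with 5% FBS and 2 mM L-glutamine and read by SRB protein staining at 515 nm. Percent growth is measured relative to time-zero and untreated controls; inhibition % is 100 minus growth %.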
# COLO 205 = assay: Cytotoxicity against human COLO205 cells assessed as cell growth at 0.01 uM after 48 hrs by sulforhodamine B assay; conditions: COLO 205, 48 h, read-out: Activity
# How it was run: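 NCI-60 five-dose screen. Cells were grown in RPMI 1640 with 5% FBS and 2 mM L-glutamine, plated at 5000–40,000 cells/well and preincubated for 24 h. Time-zero plates were TCA-fixed. DMSO-solubilized drug was added at five concentrations (10-fold or ½-log serial dilutions) for 48 h at 37 °C, 5% CO2. Cells were TCA-fixed, stained with 0.4% SRB and read at 515 nm. Percent growth used time-zero, control and test absorbances.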
# HCT-116 = assay: Cytotoxicity against human HCT116 cells assessed as cell growth at 0.01 uM after 48 hrs by sulforhodamine B assay; conditions: HCT-116, 48 h, read-out: Activity
# SW-620 = assay: Growth inhibition of human SW620 cells after 48 hrs by sulforhodamine B assay; conditions: SW-620, 48 h; for CC50: read-out: LC50 (the source's name); how it was run: as §1
# Malme-3M = assay: Cytotoxicity against human MALME-3M cells assessed as cell growth at 10 uM; conditions: read-out: Activity; how it was run: as §3
# NCI-H23 [4] = assay: Cytotoxicity against human NCI-H23 cells assessed as cell growth at 100 nM after 48 hrs by sulforhodamine B assay; conditions: NCI-H23, 48 h, read-out: Activity
# DU-145 [5] = assay: Growth inhibition of human DU145 cells after 48 hrs by sulforhodamine B assay; conditions: DU-145, 48 h; how it was run: as §2
# [6] = Cytotoxicity against human Hs 578T cells assessed as cell growth at 10 uM; conditions: read-out: Activity
# How it was run: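 Single-dose NCI-60 screen at 10 µM. Cells were grown in RPMI 1640 with 5% FBS and 2 mM L-glutamine, then treated for 48 h at 37 °C. Protein was measured by SRB staining with absorbance at 515 nm. Percentage growth was recorded, and inhibition percentage was calculated as 100 minus growth percentage.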
# OVCAR-5 = assay: Cytotoxicity against human OVCAR5 cells assessed as cell growth at 0.01 uM after 48 hrs by sulforhodamine B assay; conditions: OVCAR-5, 48 h, read-out: Activity
# BT-549 = assay: Growth inhibition of human BT549 cells after 48 hrs by sulforhodamine B assay; conditions: BT-549, 48 h; for CC50: read-out: LC50 (the source's name); how it was run: as §2
smiles,measurement,setting,value
Cc1cc(O)cc(-c2nn(CC#N)cc2-c2ccnc(-c3ccc(N(C)C)cc3)c2)c1,GI50,SNB-19,4.54 µM
same,TGI,SNB-19,43.9 µM
same,CC50,SNB-19,> 100 µM
same,GI50,786-0,3.41 µM
same,TGI,786-0,16.6 µM
same,CC50,786-0,> 100 µM
same,growth at 10 µM,OVCAR-8,45%
same,GI50,HOP-62,2.82 µM
same,LC50 (50% lethal concentration),HOP-62,> 100 µM
same,TGI,HOP-62,23.4 µM
same,growth at 0.001 µM,M14,96%
same,GI50,MCF7,0.975 µM
same,LC50,MCF7,69.9 µM
same,TGI,MCF7,13.9 µM
same,growth at 1 µM,SK-MEL-28,32%
same,growth at 10 µM,HCT-15,-39%
same,growth at 10 µM,MDA-MB-435,-31%
same,GI50,[1],3.71 µM
same,TGI,[1],22.2 µM
same,CC50,[1],> 100 µM
same,growth at 10 µM,DU-145 [2],-66%
same,growth at 0.001 µM,NCI-H23 [3],94%
same,GI50,K562,2.55 µM
same,LC50 (50% net cell kill),K562,> 100 µM
same,TGI,K562,32.8 µM
same,growth at 0.1 µM,UACC-257,83%
same,growth at 10 µM,SF-268,59.5%
same,growth at 0.1 µM,RXF 393,120%
same,growth at 10 µM,HL-60(TB),7.44%
same,growth at 0.01 µM,COLO 205,95%
same,growth at 0.01 µM,HCT-116,98%
same,GI50,SW-620,2.83 µM
same,TGI,SW-620,17.5 µM
same,CC50,SW-620,> 100 µM
same,growth at 10 µM,Malme-3M,75%
same,growth at 0.1 µM,NCI-H23 [4],98%
same,GI50,DU-145 [5],2.75 µM
same,LC50,DU-145 [5],53.2 µM
same,TGI,DU-145 [5],8.57 µM
same,growth at 10 µM,[6],47.7%
same,growth at 0.01 µM,OVCAR-5,91%
same,GI50,BT-549,2.77 µM
same,TGI,BT-549,12.1 µM
same,CC50,BT-549,> 100 µM
COc1cc(C)cc(-c2c(-c3ccnc(-c4ccc(C(C)=O)cc4)c3)cnn2CC#N)c1,GI50,SNB-19,> 100 µM
same,TGI,SNB-19,> 100 µM
same,CC50,SNB-19,> 100 µM
same,GI50,786-0,3.11 µM
same,TGI,786-0,> 100 µM
same,CC50,786-0,> 100 µM
same,growth at 10 µM,OVCAR-8,80.1%
same,GI50,HOP-62,3.35 µM
same,LC50 (50% lethal concentration),HOP-62,> 100 µM
same,TGI,HOP-62,> 100 µM
same,growth at 0.001 µM,M14,95%
same,GI50,MCF7,3.25 µM
same,LC50,MCF7,> 100 µM
same,TGI,MCF7,> 100 µM
same,growth at 1 µM,SK-MEL-28,44%
same,growth at 10 µM,HCT-15,12%
same,growth at 10 µM,MDA-MB-435,16%
same,GI50,[1],2.59 µM
same,TGI,[1],9.02 µM
same,CC50,[1],> 100 µM
same,growth at 10 µM,DU-145 [2],15%
same,growth at 0.001 µM,NCI-H23 [3],94%
same,GI50,K562,0.795 µM
same,LC50 (50% net cell kill),K562,> 100 µM
same,TGI,K562,> 100 µM
same,growth at 0.1 µM,UACC-257,81%
same,growth at 10 µM,SF-268,90.5%
same,growth at 0.1 µM,RXF 393,94%
same,growth at 10 µM,HL-60(TB),57%
same,growth at 0.01 µM,COLO 205,102%
same,growth at 0.01 µM,HCT-116,91%
same,GI50,SW-620,2.27 µM
same,TGI,SW-620,> 100 µM
same,CC50,SW-620,> 100 µM
same,growth at 10 µM,Malme-3M,103%
same,growth at 0.1 µM,NCI-H23 [4],95%
same,GI50,DU-145 [5],3.42 µM
same,LC50,DU-145 [5],> 100 µM
same,TGI,DU-145 [5],> 100 µM
same,growth at 10 µM,[6],88.5%
same,growth at 0.01 µM,OVCAR-5,70%
same,GI50,BT-549,3.12 µM
same,TGI,BT-549,> 100 µM
same,CC50,BT-549,> 100 µM
COc1cc(C)cc(-c2c(-c3ccnc(-c4ccc(N(C)C)cc4)c3)cnn2CC#N)c1,GI50,SNB-19,0.362 µM
same,TGI,SNB-19,> 100 µM
same,CC50,SNB-19,> 100 µM
same,GI50,786-0,0.0853 µM
same,TGI,786-0,> 100 µM
same,CC50,786-0,> 100 µM
same,growth at 10 µM,OVCAR-8,25.4%
same,GI50,HOP-62,0.263 µM
same,LC50 (50% lethal concentration),HOP-62,> 100 µM
same,TGI,HOP-62,> 100 µM
same,growth at 0.001 µM,M14,95%
same,growth at 10 µM,HCT-15,9%
same,growth at 10 µM,MDA-MB-435,-23%
same,GI50,[1],0.266 µM
same,TGI,[1],1.96 µM
same,CC50,[1],> 100 µM
same,growth at 10 µM,DU-145 [2],-48%
same,growth at 0.001 µM,NCI-H23 [3],86%
same,GI50,K562,0.0584 µM
same,LC50 (50% net cell kill),K562,> 100 µM
same,TGI,K562,3.82 µM
same,growth at 0.1 µM,UACC-257,41%
same,growth at 10 µM,SF-268,26.4%
same,growth at 10 µM,HL-60(TB),-5.87%
same,growth at 0.01 µM,COLO 205,72%
same,growth at 0.01 µM,HCT-116,44%
same,GI50,SW-620,0.0394 µM
same,TGI,SW-620,> 100 µM
same,CC50,SW-620,> 100 µM
same,growth at 10 µM,Malme-3M,103%
same,growth at 0.1 µM,NCI-H23 [4],28%
same,GI50,DU-145 [5],0.113 µM
same,TGI,DU-145 [5],0.334 µM
same,growth at 10 µM,[6],30.8%
same,growth at 0.01 µM,OVCAR-5,73%
same,GI50,BT-549,0.0751 µM
same,TGI,BT-549,0.514 µM
same,CC50,BT-549,> 100 µM

# Reference: ChEMBL document CHEMBL1165950, “Design and synthesis of new potent anticancer pyrazoles with high FLT3 kinase inhibitory selectivity” (Bioorg Med Chem, 2010)
